From ChEMBL document CHEMBL3132796 (Medchemcomm, 2013) come the findings set out here.

pIC50, pKi: −log10 of the molar value. Calls of active or inactive are those of the source. The calls are words filed in the database; no cut-off is given here.

Assay [1] in a line: Decrease of SK1 expression in human PAMSC cells at 10 uM after 24 hrs by Western blot analysis. It counts as functional, cell-based. (In western blotting, separated proteins are transferred to a membrane and probed.)
The target in assay [2] is T1, Sphingosine kinase 2 (Homo sapiens) (UniProt Q9NRA0).
T1 sequence (whole entry): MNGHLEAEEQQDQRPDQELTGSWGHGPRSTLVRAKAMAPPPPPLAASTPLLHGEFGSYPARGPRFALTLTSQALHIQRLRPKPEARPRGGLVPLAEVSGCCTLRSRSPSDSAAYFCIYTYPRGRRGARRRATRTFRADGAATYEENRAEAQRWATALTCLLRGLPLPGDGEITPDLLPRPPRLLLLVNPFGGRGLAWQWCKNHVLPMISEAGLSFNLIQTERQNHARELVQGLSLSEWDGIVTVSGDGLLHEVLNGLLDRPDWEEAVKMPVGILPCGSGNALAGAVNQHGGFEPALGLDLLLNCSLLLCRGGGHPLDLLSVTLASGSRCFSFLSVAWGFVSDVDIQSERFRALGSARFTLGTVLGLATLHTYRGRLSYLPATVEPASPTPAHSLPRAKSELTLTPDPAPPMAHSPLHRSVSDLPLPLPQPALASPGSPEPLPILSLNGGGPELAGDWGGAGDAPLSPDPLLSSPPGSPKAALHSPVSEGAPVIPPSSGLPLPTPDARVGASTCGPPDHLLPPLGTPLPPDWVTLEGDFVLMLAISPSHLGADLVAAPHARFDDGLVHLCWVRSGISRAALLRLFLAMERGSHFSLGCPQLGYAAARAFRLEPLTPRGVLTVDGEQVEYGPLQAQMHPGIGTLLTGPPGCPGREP
In words: Inhibition of purified SK2 (unknown origin) using sphingosine and [gamma-32P]ATP as substrate at 50 uM after 30 mins relative to control. The procedure, abridged: (§1)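 Buffer: 20 mM Tris pH 7.4 with EDTA, phosphatase and protease inhibitors, 20% glycerol and 400 mM KCl. Inhibitors were added in DMSO; control was 5% v/v DMSO.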

In assay [3] the target is T2, Sphingosine kinase 2 (Homo sapiens, UniProt Q9NRA0).
T2 sequence (Q9NRA0 whole entry): T1 sequence (whole entry)
In words: Inhibition of purified SK2 (unknown origin) using sphingosine and [gamma-32P]ATP as substrate after 30 mins. The procedure, abridged: as §1

Assay [4] has as its target T1, Sphingosine kinase 2 (Homo sapiens). In words: Activity at purified SK2 (unknown origin) using ATP at 250 uM relative to control.
Assay [5] has as its target T3, Sphingosine kinase 1 (Homo sapiens, UniProt Q9NYA1). Kind of assay: Inhibition of recombinant SK1 (unknown origin) using sphingosine and [gamma-32P]ATP as substrate after 30 mins.
In assay [6] the target is T3, Sphingosine kinase 1. In words: Activity at recombinant SK1 (unknown origin) using ATP at 250 uM relative to control.
Assay [7] concerns the target T2, Sphingosine kinase 2. In words: Inhibition of SK2 (unknown origin). The method, boiled down:
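Purified SK2 (37 ng) run 30 min at 30 °C with 10 µM sphingosine complexed to fatty-acid-free BSA (0.2 mg/mL final) and 250 µM [γ-32P]ATP in 10 mM MgCl2. Buffer: 20 mM Tris pH 7.4 with phosphatase/protease inhibitors and 400 mM KCl. Inhibitor added in DMSO; control 5% v/v DMSO. Sphingosine level matches the SK2 Km.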

The nature of assay [8]: Decrease of SK1 expression in human PAMSC cells at 100 nM after 24 hrs by Western blot analysis in presence of proteasomal inhibitor MG132. It counts as functional, cell-based.
The subject of assay [9] is PAMSC. The settings on record: Homo sapiens, 10 to 100 nM.
Assay [10] can be described thus: Decrease of SK1 expression in human PAMSC cells at 100 nM after 24 hrs by Western blot analysis. It counts as functional, cell-based.
Assay [11] has as its system PAMSC. Kind of assay: Inhibition of DNA synthesis in human PAMSC cells assessed as [3H]-thymidine incorporation into DNA at 100 nM to 1 uM after 24 hrs. It counts as functional, cell-based. The procedure, abridged:
(§2)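 Pulmonary arterial smooth muscle cells were grown to 60% confluency and quiesced 24 h in basal medium with 0.1% eFCS. They were then treated with inhibitor in DMSO (vehicle 0.1% DMSO) for 48 h in complete medium, with [3H]-thymidine (0.25 µCi/mL) added for the final 24 h. Cells were washed with TCA, solubilised in SDS/NaOH and counted by scintillation. Each concentration was run in triplicate.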
For orientation: Dividing cells build labelled thymidine or BrdU into new DNA.

Assay [12] in a line: Decrease of SK1 expression in human PAMSC cells at 10 uM after 24 hrs by Western blot analysis in presence of proteasomal inhibitor MG132. It counts as functional, cell-based.
Assay [13] deals with T1, Sphingosine kinase 2 (Homo sapiens). The following applies: 50 uM.
Assay [14] relates to PAMSC. In words: Inhibition of DNA synthesis in human PAMSC cells assessed as [3H]-thymidine incorporation into DNA at 300 nM after 24 hrs. In kind it is functional, cell-based. The procedure, abridged: as §2
For assay [15], the target named is T1, Sphingosine kinase 2 (Homo sapiens). The following applies: 1.5 uM.

T3 sequence (Q9NYA1 whole entry): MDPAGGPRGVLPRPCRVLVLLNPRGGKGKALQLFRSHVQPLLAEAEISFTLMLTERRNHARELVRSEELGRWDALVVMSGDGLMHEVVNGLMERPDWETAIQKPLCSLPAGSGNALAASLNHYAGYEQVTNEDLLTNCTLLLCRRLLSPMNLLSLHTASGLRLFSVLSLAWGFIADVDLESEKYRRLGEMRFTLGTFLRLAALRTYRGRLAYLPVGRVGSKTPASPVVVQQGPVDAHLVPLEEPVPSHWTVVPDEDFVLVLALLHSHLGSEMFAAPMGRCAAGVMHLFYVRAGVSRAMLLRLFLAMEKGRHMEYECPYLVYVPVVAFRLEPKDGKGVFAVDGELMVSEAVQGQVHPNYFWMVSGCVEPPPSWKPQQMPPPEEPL

For orientation: inhibition means the percentage by which the read-out fell short of the control. By pIC50 is commonly meant the negative decadic logarithm of the IC50, by convention in mol/L. Consider `CCCCCCCCCCCCCCC[C@@H](O)[C@H](CO)NC(=S)Nc1cccc(C(F)(F)F)c1`, for which the outcome in assay [1] was inactive. Besides, the inhibition in assay [2] amounted to 80%. The pIC50 against Sphingosine kinase 2 [3] was 4.66; on Sphingosine kinase 1 [5] it was 4.16. For the same molecule, the outcome in [4] was Active.
As for `CCCCCCCCCCCCC/C=C\[C@@H](O)[C@@H](N)CO`, the outcome (on Sphingosine kinase 1 [6]; in [4]) was Active.
`CCCCCCCCCCCCCC[C@@H](O)[C@@H](O)[C@H](CO)NC(=S)Nc1ccc(F)cc1` registered an inhibition in assay [2] of 64.5%.
Regarding `CCCCCCCCCCCCCC[C@H]1OC[C@H](NC(=S)Nc2c(F)c(F)c(F)c(F)c2F)[C@@H]1O`, the result on Sphingosine kinase 1 [6] was Active.
In the case of `CCCCCCCCCCCCCCC[C@@H](O)[C@H](CO)NC(=S)Nc1cccc(F)c1`, the inhibition entry in assay [2] was “Active”. Moreover, the outcome (at Sphingosine kinase 1 [6]; in assay [4]) was Active.
For `CCCCCCCCCCCCC/C=C/[C@@H](O)[C@H](CO)NC(=S)Nc1ccc(F)cc1`, the inhibition in assay [2] was 79.2%.
Take `CCCCCCCCCCCCCCC[C@@H](O)[C@H](C)[N+](C)(C)C`: the result on Sphingosine kinase 1 [6] was Active.
In the case of `CCCCCCCCCCCCCC[C@@H](O)[C@@H](O)[C@H](CO)NC(=O)Nc1ccc(C(F)(F)F)cc1`, the inhibition in [2] stood at 53.9%.
One may read the pKi as the Ki on a negative log10 scale, so that one unit is a factor of ten. A lower pKi goes with a high Ki. The molecule `O=C(NCc1ccncc1)C12CC3CC(C1)CC(c1ccc(Cl)cc1)(C3)C2` [ABC-294640] had a pKi at Sphingosine kinase 2 [7] of 5.00.
For the molecule `Cc1cc(CS(=O)(=O)c2ccccc2)cc(OCc2ccc(CN3CCC[C@@H]3CO)cc2)c1`, in [8], the outcome was inactive. For the same molecule, in the assay on PAMSC [9], the inhibition entry was “inactive”. Besides, in assay [10], the outcome was Active.
Take `CCCCCCCCCCCCCCC[C@@H](O)[C@H](C)N`: the outcome (in assay [1]; in the assay on PAMSC [11]) was Active. Besides, the results for the pIC50 against Sphingosine kinase 2 [3] and on Sphingosine kinase 1 [5] were 3.12 and 5.15, respectively. The outcome in [12] was inactive.
In the case of `CCCCCCCCCCCCc1ccc(C(=O)N2CCC[C@H]2C(=N)N)cc1`, the inhibition result in [13] was “Active”. Further, the inhibition result in the assay on PAMSC [14] was “inactive”. This molecule yielded an inhibition in assay [15] of 73.4%.
For `CCCCCCCCCCCCC/C=C/[C@@H](O)[C@H](CO)NC(=S)Nc1ccc(C(F)(F)F)cc1`, the inhibition result in assay [2] was “Active”.
On to `CCCCCCCCCCCCCCOCC(O)[C@H](C)N(C)C` (single isomer, unassigned), for which the pIC50 is 3.52 on Sphingosine kinase 2 [3] and 4.56 on Sphingosine kinase 1 [5].
